High-throughput results from PubChem.
V1R ag counter: activates human V1a receptor in oxytocin agonist counter-screen; activation, % at 3 µM; CHO-V1R cells, Fluo-8 calcium fluorescence, agonist mode; 0% DMSO, 100% 3 nM vasopressin; P37288; 320,000 compounds, 0.25% hits;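 active means activation above the mean activation of all tested compounds plus 3 SD, per screening run, cut at about 20% in these data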;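 further: signal is peak over basal fluorescence ratio across a 100 second FLIPR read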
OXTR ag: human OXTR agonism. P30559. CHO-OTR cells, Fluo-8 calcium fluorescence; normalized: DMSO 0%, oxytocin 100%. activation, % at 3 µM. 320,000 compounds, 0.32% hits. AID 2435;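 active means activation above the mean of all tested compounds plus 3 SD, cutoff set per screening run, cut at about 20% in these data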;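 further: peak over basal fluorescence ratio from a 100 s FLIPR kinetic read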
Target sequence (P30559 whole entry, looked up): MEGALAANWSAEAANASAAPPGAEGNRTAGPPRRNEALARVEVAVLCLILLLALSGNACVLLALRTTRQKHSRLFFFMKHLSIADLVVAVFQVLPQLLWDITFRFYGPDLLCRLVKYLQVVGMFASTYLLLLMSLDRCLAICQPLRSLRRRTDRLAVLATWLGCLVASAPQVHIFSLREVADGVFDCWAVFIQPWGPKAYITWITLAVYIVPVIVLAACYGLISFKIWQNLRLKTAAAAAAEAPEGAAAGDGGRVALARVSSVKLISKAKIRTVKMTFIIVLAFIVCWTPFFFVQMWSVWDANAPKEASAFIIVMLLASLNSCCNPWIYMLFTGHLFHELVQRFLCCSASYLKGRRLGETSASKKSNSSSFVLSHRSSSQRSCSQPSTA
TAAR1 agonist: agonists of human TAAR1; Q96RJ0; CHO RD-HGA16 TAAR1, Fluo-8 calcium fluorescence; vehicle wells 0%, saturating PEA agonist 100%; activation, % at 3 µM; 360,000 compounds, 0.99% hits; AID 624467;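 active means activation above the mean activation of all test compounds in the run plus 3 SD, cut at about 38% in these data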
Target sequence (Q96RJ0 whole entry, looked up): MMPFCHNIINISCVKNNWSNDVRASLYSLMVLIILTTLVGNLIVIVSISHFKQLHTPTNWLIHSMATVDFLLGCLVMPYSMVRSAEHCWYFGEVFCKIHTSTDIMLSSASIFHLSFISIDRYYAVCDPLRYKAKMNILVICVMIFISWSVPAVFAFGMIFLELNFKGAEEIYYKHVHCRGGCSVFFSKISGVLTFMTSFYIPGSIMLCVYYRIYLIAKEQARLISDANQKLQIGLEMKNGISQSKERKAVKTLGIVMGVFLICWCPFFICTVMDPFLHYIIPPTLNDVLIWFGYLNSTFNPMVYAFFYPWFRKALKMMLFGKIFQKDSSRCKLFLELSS
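Assay system: CHO-derived RD-HGA16 cells with stable Gα16 and human TAAR1; timing: 17-24 h seeding, 75 min 37 °C dye, 30 min RT; read-out: % activation from peak over basal fluorescence ratio, DMSO-to-PEA scaled; measured by: kinetic Fluo-8 calcium fluorescence; benchmarks: low control DMSO, high control PEA (EC100); doses: 3 µM single concentration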
TAAR1 antag: antagonists of human TAAR1 | Q96RJ0 | CHO RD-HGA16 TAAR1, Fluo-8 calcium fluorescence, antagonist | inhibition, % at 3 µM | 360,000 compounds, 1.5% hits | AID 624466;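 active means inhibition above a per-plate cutoff, the mean inhibition of test compounds on that plate plus 3 SD, cut at about 49% in these data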
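Test system – hTAAR1-expressing CHO RD-HGA16 cells, Gα16-coupled · Also added – β-PEA at EC80 concentration, post-compound challenge · Compound – 3 µM, single point · Incubation – dye loading 75 min at 37 °C, then 30 min room temperature · Measured by – Fluo-8 intracellular calcium dye fluorescence, real-time kinetic reads · Benchmarks – vehicle and agonist controls · Replicates – singlicate, one well per test compound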
OXTR potentiator: human OXTR potentiation | P30559 | CHO-OTR cells, Fluo-8 calcium fluorescence, potentiator mode; 0% = oxytocin EC15, 100% = EC100 | activation, % at 3 µM | 320,000 compounds, 0.061% hits;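 active means activation above that plate's cutoff, the mean activation of tested compounds plus 3 SD, cut at about 6.6% in these data, passing the limit was not always enough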
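Dosing: Single dose, 3.0 µM nominal final compound concentration | Material: Human OTR in CHO cells | Technique: Kinetic Fluo-8 calcium fluorescence | Benchmarks: EC15 oxytocin alone as 0%, 75 nM oxytocin as 100% | Probe or stimulus: Oxytocin at about EC15, sub-maximal agonist stimulus | Incubation: Compound 6 min at room temperature before oxytocin, 100 s read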
Hits are given with their value; n = inactive; x = not tested or not shown. In the library only some 2.3% were active in any assay of this set; here they are far more common.

SMILES | V1R ag counter | OXTR ag | TAAR1 agonist | TAAR1 antag | OXTR potentiator
Cc1ccc(OC(C)C(=O)Nc2ccc(S(=O)(=O)Nc3nccs3)cc2)cc1 (centres undefined) | n | n | n | n | n
CC(C)(C)c1ccccc1NC(=S)NC1CCCCC1 | n | n | n | n | n
COc1cccc(/C=N/Nc2snc(SC)c2C#N)c1 | n | n | 42 | n | n
CC(=O)N(C1=C(Cl)C(=O)c2ccccc2C1=O)C1CCCCC1 | n | n | 42 | n | n
COc1ccc(-c2csc(NC(=O)C3CCN(c4ncnc5sc(C)c(C)c45)CC3)n2)cc1OC | n | n | n | 50 | n
O=C(/C=C/c1ccccc1)Nc1nc(-c2ccncc2)cs1 | n | n | n | 50 | n
O=C(Nc1ccc(C(=O)O)cc1)Nc1ccc([N+](=O)[O-])cc1 | n | n | n | n | n
Cc1cccc(C)c1NC(=O)C(=O)NCCOc1ccc(Cl)cc1 | n | 22 | n | n | n
O=C1c2ccccc2-c2onc3ccc(NCc4ccco4)c1c23 | 35 | 58 | x | x | n
Nc1ccc2nc3c(=O)n(CCc4ccccc4)c(=O)[nH]c3nc2c1 | 69 | 96 | 56 | n | n
CN(C)S(=O)(=O)c1cc(NC(=O)c2cc(=O)c3ccccc3o2)ccc1Cl | n | n | 44 | n | n
N#CC1=C(N)NC(SCC(=O)c2ccc(Br)cc2)=C(C#N)C12CCCCC2 | n | n | n | 66 | n
NNC(=O)c1ccc(N2CCc3ccccc32)c([N+](=O)[O-])c1 | n | n | n | 55 | n
O=C(Nc1ccc(N2CCN(C(=O)c3ccco3)CC2)cc1)c1ccc([N+](=O)[O-])cc1Cl | n | n | n | n | n
Cc1cc(/C=N/NC(=O)c2cc3ccccc3o2)c(C)n1C | n | n | n | 53.7 | n
O=C(Oc1cccc(NC2=NS(=O)(=O)c3ccccc32)c1)c1cccnc1 | n | n | n | 49.4 | n
C/C(=C/C(=O)O)C(=O)Nc1cccc(C(F)(F)F)c1 | n | n | n | n | n
c1ccc(CCN2CCN(c3ncnc4c3cnn4-c3ccccc3)CC2)cc1 | n | n | 41 | n | n
C[C@H]1[C@H](c2ccccc2)Oc2cc(Br)ccc2S(=O)(=O)N1Cc1ccc(Cl)cc1 | x | x | n | n | x
O=C(N[C@H](C(=O)N1CCC[C@H]1C(=O)NC1CCCC1)C1CCCCC1)C1CCCC1 | x | x | n | n | x
N#CC1=C(N)Oc2cc(O)c(Cl)cc2C1c1ccccc1F (centres undefined) | n | 24.7 | n | n | n
CCC(C)c1ccc(NC(=S)NCc2ccccc2OC)cc1 (centres undefined) | x | x | n | n | x
NC(=O)C1=C[C@@H](C2CCCCC2)C[C@@H](OCc2ccc(CO)cc2)O1 | n | n | n | n | n
O=C(CSc1n[nH]c(-c2ccc(Br)cc2)n1)NC1CCCC1 | n | n | 43 | 67 | n
COc1ccccc1-c1nc2c(c(SCC(=O)N3CCCCC3)n1)Cc1c(CO)cnc(C)c1O2 | n | n | n | 53.6 | n
SMILES | V1R ag counter | OXTR ag | TAAR1 agonist | TAAR1 antag | OXTR potentiator
COc1ccc(C(C)(C)C)cc1N1C(=O)[C@@H]2CSCCS(=O)(=O)N2C1=O | x | x | n | n | x
O=S(=O)(Nc1ccc(Cl)cn1)c1cccs1 | n | n | n | n | n
COc1cc(/C=N/N2C(=O)CSC2=S)cc(Br)c1O | x | x | 62 | n | x
COCC(C)NC(=O)CSc1nc2ccccc2c(=O)n1CCc1ccc(S(N)(=O)=O)cc1 (centres undefined) | n | n | n | 54 | n
CN1CCN(C2=Cc3ccccc3Sc3cc(F)c(F)cc32)CC1 | n | n | n | n | n
C#CCN(C[C@H]1[C@H](OC(=O)NCCCCCC)[C@H](OC(=O)NCCCCCC)CN(C(=O)OC(C)C)N1C(=O)OC(C)C)S(=O)(=O)c1ccc(C)cc1 | x | x | n | n | x
CCC[C@@H]1C[C@@H](C(=O)NC(C(C)Cl)[C@H]2O[C@H](SC)[C@H](O)[C@@H](O)[C@H]2O)N(C)C1 (some centres undefined) | n | n | n | n | n
CCCCN1C(=O)/C(=C/C=C2\N(C)c3ccccc3C2(C)C)SC1=S | n | n | x | x | n
O=C(Nc1ccc(N2CCN(C(=O)c3ccccc3F)CC2)cc1)c1cncc(Br)c1 | n | n | n | 51.9 | n
COc1ccc(-c2coc3c(C(=O)Nc4ccc(OC)nc4)cccc23)c(C)c1 | x | x | n | n | x
Cc1cc(OCC(=O)Nc2ccc(N3CCCC3)cc2)cc(C)c1Cl | n | n | n | n | n
COc1ccccc1/C=C/CN1CCC(n2nccc2NC(=O)CCc2ccccc2)CC1 | n | n | n | n | n
COc1cc(C(=O)Nc2nccs2)c(Br)c(OC)c1OC | n | n | n | 51.4 | n
CN1CCN(c2nc(-c3cccnc3)nc3ccccc23)CC1 | n | n | n | n | n
O=C(N/N=C/c1c(O)ccc2ccccc12)c1ccc(Br)o1 | 21.7 | 20.5 | n | n | n
CCC(C)C(NC(=O)C1CCC(=O)N1C(=O)OCc1ccccc1)C(=O)NC(Cc1ccccc1)C(N)=O (centres undefined) | n | n | n | n | n
C[C@@H](C(=O)NC1CCCCC1)N1C(=O)N2CCc3c([nH]c4ccccc34)[C@@]2(C)C1=O | n | n | n | n | n
COc1ccc(SC[C@H](C)CN2CC[C@H](C(C)(C)C)CCC2=O)cc1 | n | n | n | n | n
O=C(O)c1ccc(OCC(O)Cn2c3ccccc3c3ccccc32)cc1 (centres undefined) | 43.6 | 21.6 | n | n | n
CC(=O)c1cccc(NC(=O)CSc2ccc(-c3sc(C)nc3C)nn2)c1 | n | n | n | n | n
COc1ccc(-c2coc3c(C(=O)Nc4cc(OC)c(OC)c(OC)c4)cccc23)c(C)c1 | x | x | n | 63 | x
COc1cc(NC(=O)COc2cccc3c2OC(C)(C)C3)cc(OC)c1OC | n | n | n | 59 | n
Nc1nc2c(-c3ccc([N+](=O)[O-])cc3)nnn2c2ccccc12 | x | x | n | n | x
CC(C)C[C@H]1COc2cc(NCCCN3CCOCC3)ccc2S(=O)(=O)N1 | x | x | n | n | x
Cc1nn(C)c(C)c1/C=N/N=C1\CCC2C3CCc4cc(O)ccc4C3CCC12C (centres undefined) | n | n | n | 63 | n
O=c1c2cc(Br)ccc2nc(-c2cccc(C(F)(F)F)c2)n1O | 61 | 54 | 46 | n | n
